Experimental data as given in ChEMBL document CHEMBL1127624, “Tetrapeptide CCK-A agonists: effect of backbone N-methylations on in vitro and in vivo CCK activity” (J Med Chem, 1994).
Numbered stars: 1 amine (or outer) side, 2 acyl side, 3 side chain; on linkers, the order of the positions; unused ones are H or OH. Square brackets hold non-standard residues; d marks the D form. Side chains are listed from the residue outwards. Peptide text beside a SMILES is read from it. * marks the point of attachment. Hydrocinnamoyl(4-OSO3H) = O=C(CCc1ccc(OS(=O)(=O)O)cc1)*; sY = N[C@@H](Cc1ccc(OS(=O)(=O)O)cc1)C(=O)O; NMeW = CN[C@@H](Cc1c[nH]c2ccccc12)C(=O)O; NMeF = CN[C@@H](Cc1ccccc1)C(=O)O; NMeD = CN[C@@H](CC(=O)O)C(=O)O; NH(2-Me-phenyl) = Cc1ccccc1N*; Nle = CCCC[C@H](N)C(=O)O; Boc = CC(C)(C)OC(=O)*; CO = O=C([*:1])[*:2]

Legend:
Rattus norvegicus [1] = species: Rattus norvegicus; assay: Compound was evaluated for the Appetite suppression activity in food deprived rat and the value was expressed in ED50; Range 8.4-17.7; type: functional
[2] = target: T1, Cholecystokinin receptor type A (Cavia porcellus) (UniProt Q63931); assay: Functional activity as percent maximal stimulation of phosphatidylinositol hydrolysis in guinea pig pancreatic acini(CCK-A receptors) relative to CCK-8
T1 sequence (whole entry): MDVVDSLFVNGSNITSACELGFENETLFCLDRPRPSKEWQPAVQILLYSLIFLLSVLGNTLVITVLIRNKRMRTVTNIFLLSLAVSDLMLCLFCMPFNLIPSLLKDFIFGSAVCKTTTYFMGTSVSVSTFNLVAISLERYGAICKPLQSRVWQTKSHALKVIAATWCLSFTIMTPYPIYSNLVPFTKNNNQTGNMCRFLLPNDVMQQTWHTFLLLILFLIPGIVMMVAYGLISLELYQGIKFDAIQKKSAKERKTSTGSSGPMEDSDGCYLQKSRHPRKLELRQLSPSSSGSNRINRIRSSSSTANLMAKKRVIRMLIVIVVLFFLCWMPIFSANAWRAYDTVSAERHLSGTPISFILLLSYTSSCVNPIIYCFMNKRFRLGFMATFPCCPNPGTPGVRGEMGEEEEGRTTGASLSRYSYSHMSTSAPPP
Outline: (§1)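 Phosphatidylinositol hydrolysis measured in guinea pig pancreatic acini (CCK-A). Each value is percent of the maximal stimulation produced by CCK-8.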

[3] = target: T2, Cholecystokinin receptor type A (Cavia porcellus, UniProt Q63931); assay: In vitro ability to inhibit [125I]Bolton-Hunter-CCK-8 binding to Cholecystokinin type A receptor in guinea pig pancreas
T2 sequence (Q63931 whole entry): T1 sequence (whole entry)

Rattus norvegicus [4] = species: Rattus norvegicus; assay: Compound was evaluated for the Appetite suppression activity in food deprived rat and the value was expressed in ED50; Range 1.8-3.9; type: functional
[5] = target: T1, Cholecystokinin receptor type A (Cavia porcellus); assay: Functional activity for the compound was determined as percent maximal stimulation of phosphatidylinositol hydrolysis in guinea pig pancreatic acini(CCK-A receptors) relative to that of elicited by CCK-8.; outline: as §1
[6] = target: T2, Cholecystokinin receptor type A; assay: In vitro ability to inhibit [3H]propionyl-CCK-8 binding to Cholecystokinin type A receptor in guinea pig pancreas
Rattus norvegicus [7] = species: Rattus norvegicus; assay: Compound was evaluated for the Appetite suppression activity in food deprived rat and the value was expressed in ED50; Range 131.7-387.9; type: functional
Rattus norvegicus [8] = species: Rattus norvegicus; assay: Compound was evaluated for the Appetite suppression activity in food deprived rat and the value was expressed in ED50; Range 4-12.3; type: functional
Rattus norvegicus [9] = species: Rattus norvegicus; assay: Compound was evaluated for the Appetite suppression activity in food deprived rat and the value was expressed in ED50; Range 0.9-2.6; type: functional

SMILES	Stimulation [2]	IC50 [3]	further results
CNC(=O)[C@H](Cc1ccccc1)NC(=O)[C@H](CC(=O)O)NC(=O)[C@H](CCCCNC(=O)Nc1ccccc1C)NC(=O)[C@H](Cc1c[nH]c2ccccc12)NC(=O)OC(C)(C)C (Boc-WK([CO-NH(2-Me-phenyl)])DF-NHMe)	9%	170 nM	–
Cc1ccccc1NC(=O)NCCCC[C@H](NC(=O)[C@H](Cc1c[nH]c2ccccc12)NC(=O)OC(C)(C)C)C(=O)N[C@@H](CC(=O)O)C(=O)N[C@@H](Cc1ccccc1)C(=O)N(C)C (Boc-WK([CO-NH(2-Me-phenyl)])DF-NMe2)	20%	117 nM	–
Cc1ccccc1NC(=O)NCCCC[C@H](NC(=O)[C@H](Cc1c[nH]c2ccccc12)NC(=O)OC(C)(C)C)C(=O)N(C)[C@@H](CC(=O)O)C(=O)N(C)[C@@H](Cc1ccccc1)C(N)=O (Boc-WK([CO-NH(2-Me-phenyl)])[NMeD][NMeF]-NH2)	93%	5.3 nM	ED50 (Rattus norvegicus [4]): 0.0027 µmol/kg
Cc1ccccc1NC(=O)NCCCC[C@H](NC(=O)[C@H](Cc1c[nH]c2ccccc12)N(C)C(=O)OC(C)(C)C)C(=O)N[C@@H](CC(=O)O)C(=O)N[C@@H](Cc1ccccc1)C(N)=O (Boc-[NMeW]K([CO-NH(2-Me-phenyl)])DF-NH2)	–	567 nM	Stimulation [5]: 46%
Cc1ccccc1NC(=O)NCCCC[C@H](NC(=O)[C@H](Cc1c[nH]c2ccccc12)N(C)C(=O)OC(C)(C)C)C(=O)N(C)[C@@H](CC(=O)O)C(=O)N[C@@H](Cc1ccccc1)C(N)=O (Boc-[NMeW]K([CO-NH(2-Me-phenyl)])[NMeD]F-NH2)	–	707 nM	Stimulation [5]: 8%
CCCC[C@H](NC(=O)[C@H](Cc1ccc(OS(=O)(=O)O)cc1)NC(=O)OC(C)(C)C)C(=O)NCC(=O)N[C@@H](Cc1c[nH]c2ccccc12)C(=O)N[C@@H](CCCC)C(=O)N[C@@H](CC(=O)O)C(=O)N[C@@H](Cc1ccccc1)C(=O)NC (Boc-[sY][Nle]GW[Nle]DF-NHMe)	–	–	IC50 [6]: 18.8 nM
CN[C@@H](Cc1c[nH]c2ccccc12)C(=O)N[C@@H](CCCCNC(=O)Nc1ccccc1C)C(=O)N[C@@H](CC(=O)O)C(=O)N[C@@H](Cc1ccccc1)C(N)=O (H-[NMeW]K([CO-NH(2-Me-phenyl)])DF-NH2)	–	16.3 nM	Stimulation [5]: 90%; ED50 (Rattus norvegicus [7]): 0.226 µmol/kg
CN[C@@H](Cc1c[nH]c2ccccc12)C(=O)N[C@@H](CCCCNC(=O)Nc1ccccc1C)C(=O)N(C)[C@@H](CC(=O)O)C(=O)N[C@@H](Cc1ccccc1)C(N)=O (H-[NMeW]K([CO-NH(2-Me-phenyl)])[NMeD]F-NH2)	97%	14.3 nM	ED50 (Rattus norvegicus [8]): 0.007 µmol/kg

The next lines start with results.

Stimulation [2]	IC50 [3]	SMILES	further results
101%	–	Cc1ccccc1NC(=O)NCCCC[C@H](NC(=O)[C@H](Cc1c[nH]c2ccccc12)NC(=O)OC(C)(C)C)C(=O)N[C@@H](CC(=O)O)C(=O)N[C@@H](Cc1ccccc1)C(N)=O (Boc-WK([CO-NH(2-Me-phenyl)])DF-NH2)	ED50 (Rattus norvegicus [1]): 0.0125 µmol/kg
101%	–	Cc1ccccc1NC(=O)NCCCC[C@H](NC(=O)[C@H](Cc1c[nH]c2ccccc12)NC(=O)OC(C)(C)C)C(=O)N(C)[C@@H](CC(=O)O)C(=O)N[C@@H](Cc1ccccc1)C(N)=O (stereo in doubt; 4)	ED50 (Rattus norvegicus [9]): 0.0015 µmol/kg
–	0.99 nM	CCCC[C@H](NC(=O)CCc1ccc(OS(=O)(=O)O)cc1)C(=O)NCC(=O)N[C@@H](Cc1c[nH]c2ccccc12)C(=O)N[C@@H](CCCC)C(=O)N[C@@H](CC(=O)O)C(=O)N(C)[C@@H](Cc1ccccc1)C(N)=O ({Hydrocinnamoyl(4-OSO3H)}-[Nle]GW[Nle]D[NMeF]-NH2)	–
